{"data": "Assay results pooled from the literature", "SLC6A3": "Sodium-dependent dopamine transporter (SLC6A3, Homo sapiens, UniProt Q01959)", "DRD3": "D(3) dopamine receptor (DRD3, Homo sapiens, UniProt P35462)", "PPARG": "Peroxisome proliferator-activated receptor gamma (PPARG, Homo sapiens, UniProt P37231)", "CA12": "Carbonic anhydrase 12 (CA12, Homo sapiens, UniProt O43570)", "CASP3": "Caspase-3 (CASP3, Homo sapiens, UniProt P42574)", "note": "Compare with care: the assays were run in different laboratories."}
{"SMILES": "CSC[C@H](NC(=O)C1=NO[C@@H]2OCC[C@H]12)C(=O)N[C@@H](CC(C)C)[C@@H](O)C[C@@H](C)C(=O)N[C@H](C(=O)NCC(C)C)C(C)C", "target": "Beta-secretase 2 (BACE2, Homo sapiens, UniProt Q9Y5Z0)", "assay": "enzyme activity, inhibitor", "Ki [nM]": 46}
{"SMILES": "CCN(CC)c1ccc(C2Nc3ccc(C(=O)c4ccccc4)cc3NC3=C2C(=O)CC(C)(C)C3)cc1 (stereo not shown)", "target": "SLC6A3", "assay": "cell-free assay, radioligand", "Ki [nM]": "> 10000"}
{"SMILES": "CC(C)c1nc2cc(OCCCCN3CCN(c4cccc5c4OCCO5)CC3)ccc2s1", "target": "SLC6A3", "assay": "ligand displacement, radioligand", "Ki [nM]": 2500}
{"SMILES": "Oc1cccc(CCC2=NCCN2Cc2ccccc2)c1", "target": "DRD3", "assay": "ligand displacement, radioligand", "Ki [nM]": 1260}
{"SMILES": "CC1(C)C=Cc2c(cc3oc(-c4ccccc4)c(O)c(=O)c3c2O)O1", "target": "PPARG", "assay": "cell-free assay, TR-FRET", "Ki [nM]": 3200}
{"SMILES": "CC1Cc2ccccc2N1C(=O)CCCN(C)[C@@H]1Cc2cccc3[nH]c(=O)n(c23)C1 (stereo partly shown)", "target": "DRD3", "assay": "ligand displacement, radioligand", "setting": "cell membranes", "Ki [nM]": 3340}
{"SMILES": "COc1cccc(CCC2=NCCN2CCc2ccccc2)c1", "target": "DRD3", "assay": "ligand displacement, radioligand", "Ki [nM]": "> 10000"}
{"SMILES": "CCCC[C@H](NC(=O)[C@H](C)c1c(C)[nH]c2ccc(O)cc12)c1ncc(-c2cc3ccccc3nc2OC)[nH]1", "target": "Prostaglandin F2-alpha receptor (PTGFR, Homo sapiens, UniProt P43088)", "assay": "cell-free assay", "Ki [nM]": 8980}
{"SMILES": "CN1CCN(c2ccc(-c3ccnn3-c3ccc(S(N)(=O)=O)cc3)cc2)CC1", "target": "CA12", "assay": "enzyme activity, inhibitor, stopped-flow", "Ki [nM]": 404}
{"SMILES": "Cc1nc2cc(OCCCCN3CCN(c4cccc(Cl)c4Cl)CC3)ccc2s1", "target": "SLC6A3", "assay": "ligand displacement, radioligand", "Ki [nM]": 690}
{"SMILES": "O=c1c(O)c(-c2ccc(O)cc2)oc2cc(O)cc(O)c12", "target": "CASP3", "assay": "enzyme activity, inhibitor, fluorescence", "Ki [nM]": 194000}
{"SMILES": "NS(=O)(=O)c1ccc(-n2nccc2-c2ccc(N3CCCCC3)cc2)cc1", "target": "CA12", "assay": "enzyme activity, inhibitor, stopped-flow", "Ki [nM]": 298}
{"SMILES": "O=c1c(O)c(-c2ccc(O)c(O)c2)oc2cc(O)cc(O)c12", "target": "CASP3", "assay": "enzyme activity, inhibitor, fluorescence", "Ki [nM]": 96400}
{"SMILES": "CN(CC[C@@H]1C[C@H]1CNC(=O)c1cc2ccccc2[nH]1)[C@@H]1Cc2cccc3[nH]c(=O)n(c23)C1", "target": "DRD3", "assay": "ligand displacement, radioligand", "setting": "cell membranes", "Ki [nM]": 398}
{"SMILES": "CN(CCOc1ccc(CC2SC(=O)N(CC(=O)OC(C)(C)C)C2=O)cc1)c1ccccn1 (stereo not shown)", "target": "PPARG", "assay": "ligand displacement, TR-FRET", "Ki [nM]": 103}
{"SMILES": "CN(CCCCNC(=O)c1cc2ccccc2[nH]1)[C@@H]1Cc2cccc3[nH]c(=O)n(c23)C1", "target": "DRD3", "assay": "ligand displacement, radioligand", "setting": "cell membranes", "Ki [nM]": 82.7}
{"SMILES": "CC(=O)N[C@@H](CCCCNC(=O)CSCCNC(=O)CCNC(=O)[C@H](O)C(C)(C)COP(=O)(O)OP(=O)(O)OC[C@H]1O[C@@H](n2cnc3c(N)ncnc32)[C@H](O)[C@@H]1OP(=O)(O)O)C(N)=O", "target": "Histone acetyltransferase type B catalytic subunit (Homo sapiens, UniProt O14929)", "assay": "enzyme activity, inhibitor, radiometric", "Ki [nM]": 74800}
{"SMILES": "CC1Cc2ccccc2N1C(=O)NCCCCN(C)[C@@H]1Cc2cccc3[nH]c(=O)n(c23)C1 (mixture of isomers)", "target": "DRD3", "assay": "ligand displacement, radioligand", "setting": "cell membranes", "Ki [nM]": 139}
{"SMILES": "COc1ccc2c(c1)C(=O)N(CCCN1CCN(c3ccccc3OC)CC1)C2", "target": "DRD3", "assay": "ligand displacement, radioligand", "Ki [nM]": 389}
